Data on eight compounds can be found in ChEMBL document CHEMBL1926632, “Cytotoxic triterpenoid saponins from Lysimachia clethroides” (J Nat Prod, 2011).

A word on the IC50: it is the midpoint of a concentration-inhibition curve. High values mean a need for much substance, low ones inhibition by little substance.

Assay type in all cases: functional, cell-based
One experiment relates to HT-29. The experiment in a line: Cytotoxicity against human HT-29 cells by MTT assay. In outline: (§1)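 MTT read-out following a previously published method. Cell origins: HT-29 colon cancer, HePG2 hepatoma, BGC-823 gastric cancer, A549 lung epithelial, A375 amelanotic melanoma, all human. Paclitaxel served as positive control in the same panel.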
On the technique in general: Tetrazolium dyes change colour on reduction, which living cells bring about.

In the next experiment the test system is HepG2. The experiment can be described thus: Cytotoxicity against human HepG2 cells by MTT assay. In outline:
as §1

A further experiment concerns A549. The experiment can be described thus: Cytotoxicity against human A549 cells by MTT assay. Put shortly:
as §1

A further experiment deals with A-375. The experiment in a line: Cytotoxicity against human A375 cells by MTT assay. In outline:
as §1

The next experiment concerns BGC-823. The experiment in a line: Cytotoxicity against human BGC823 cells by MTT assay. In outline: as §1

For the compound `CC(=O)O[C@H]1C(=O)[C@@]2(C)[C@H]([C@H](OC(=O)c3ccccc3)[C@]3(O)C[C@H](OC(=O)[C@H](O)[C@@H](NC(=O)c4ccccc4)c4ccccc4)C(C)=C1C3(C)C)[C@]1(OC(C)=O)CO[C@@H]1C[C@@H]2O` [PACLITAXEL], the IC50 came to 3.94 nM with HT-29, 4.4 nM in the experiment on HepG2, 44.9 nM in the experiment on A549 and 4.9 nM with A-375.

Regarding `CC1(C)[C@@H](O[C@@H]2OC[C@H](O[C@@H]3O[C@H](CO)[C@@H](O)[C@H](O)[C@H]3O)[C@H](O)[C@H]2O[C@@H]2O[C@H](CO)[C@@H](O)[C@H](O)[C@H]2O)CC[C@]2(C)[C@H]3CC[C@]45OC[C@@]6(CC[C@](C)(CO)C[C@H]64)[C@H](O)C[C@@]5(C)[C@]3(C)CC[C@@H]12` [ARDISIANOSIDE E], the IC50 with HT-29 turned out to be 1810 nM; in the experiment on HepG2, 750 nM; in the experiment on BGC-823 it was 1140 nM; in the experiment with A549, 2470 nM; with A-375, 1710 nM.

For the compound `CC1(C)CC[C@]23CO[C@@]4(CC[C@@H]5[C@@]6(C)CC[C@H](O[C@@H]7OC[C@H](O[C@@H]8O[C@H](CO)[C@@H](O)[C@H](O)[C@H]8O[C@@H]8OC[C@@H](O)[C@H](O)[C@H]8O)[C@H](O)[C@H]7O[C@@H]7O[C@H](CO)[C@@H](O)[C@H](O)[C@H]7O)C(C)(C)[C@@H]6CC[C@@]5(C)[C@]4(C)CC2=O)[C@@H]3C1` [CLETHROIDOSIDE D], the IC50 with HT-29 amounted to 1980 nM; in the experiment on HepG2, 1730 nM; with BGC-823, 1360 nM; with A549, 2360 nM; in the experiment on A-375, 1910 nM.

Take `CC1(C)CC[C@]23CO[C@@]4(CC[C@@H]5[C@@]6(C)CC[C@H](O[C@@H]7OC[C@H](O[C@@H]8O[C@H](CO)[C@@H](O)[C@H](O)[C@H]8O[C@@H]8OC[C@@H](O)[C@H](O)[C@H]8O)[C@H](O)[C@H]7O[C@@H]7O[C@H](CO)[C@@H](O)[C@H](O)[C@H]7O)C(C)(C)[C@@H]6CC[C@@]5(C)[C@]4(C)C[C@H]2O)[C@@H]3C1` [LYSIKOKIANOSIDE 1]: the IC50 with HT-29 was found to be 1960 nM; in the experiment with HepG2 it was 1000 nM; in the experiment with BGC-823, 1750 nM; in the experiment on A549 it was 1910 nM; with A-375, 1940 nM.

In the case of `C[C@@H]1O[C@@H](O[C@H]2[C@H](O[C@H]3CO[C@@H](O[C@H]4CC[C@]5(C)[C@H]6CC[C@]78OC[C@@]9(CCC(C)(C)C[C@H]97)C(=O)C[C@@]8(C)[C@]6(C)CC[C@H]5C4(C)C)[C@H](O[C@@H]4O[C@H](CO)[C@@H](O)[C@H](O)[C@H]4O)[C@H]3O)O[C@H](CO)[C@@H](O)[C@@H]2O)[C@H](O)[C@H](O)[C@H]1O` [CLETHROIDOSIDE C], the IC50 with HT-29 turned out to be 1990 nM; with HepG2, 1480 nM; with BGC-823, 1930 nM; with A549 it was 2620 nM; in the experiment on A-375 it was 1140 nM.

For `CC(=O)OC[C@H]1O[C@@H](O[C@H]2[C@H](O[C@H]3CC[C@]4(C)[C@H]5CC[C@]67OC[C@@]8(CCC(C)(C)C[C@H]86)[C@H](O)C[C@@]7(C)[C@]5(C)CC[C@H]4C3(C)C)OC[C@H](O[C@@H]3O[C@H](CO)[C@@H](O)[C@H](O)[C@H]3O[C@@H]3O[C@@H](C)[C@H](O)[C@@H](O)[C@H]3O)[C@@H]2O)[C@H](O)[C@@H](O)[C@@H]1O` [CLETHROIDOSIDE E], the IC50 in the experiment on HT-29 is 1400 nM; with HepG2, 6260 nM; in the experiment on BGC-823 it was 8050 nM; in the experiment on A549, over 10000 nM; with A-375, over 10000 nM.

As for `C[C@@H]1O[C@@H](O[C@H]2[C@H](O[C@H]3CO[C@@H](O[C@H]4CC[C@]5(C)[C@H]6CC[C@]78OC[C@@]9(CCC(C)(C)C[C@H]97)[C@H](O)C[C@@]8(C)[C@]6(C)CC[C@H]5C4(C)C)[C@H](O[C@@H]4O[C@H](CO)[C@@H](O)[C@H](O)[C@H]4O)[C@H]3O)O[C@H](CO)[C@@H](O)[C@@H]2O)[C@H](O)[C@H](O)[C@H]1O`, the IC50 in the experiment on HT-29 turned out to be 1960 nM; with HepG2, 990 nM; in the experiment on BGC-823, 2070 nM; in the experiment with A549, 1950 nM; in the experiment on A-375, 2130 nM.

Consider `CC(=O)O[C@H]1[C@H](OC(C)=O)[C@]23CO[C@@]4(CC[C@@H]5[C@@]6(C)CC[C@H](O[C@@H]7OC[C@H](O[C@@H]8O[C@H](CO)[C@@H](O)[C@H](O)[C@H]8O[C@@H]8OC[C@@H](O)[C@H](O)[C@H]8O)[C@H](O)[C@H]7O[C@@H]7O[C@H](CO)[C@@H](O)[C@H](O)[C@H]7O)C(C)(C)[C@@H]6CC[C@@]5(C)[C@]4(C)C[C@H]2O)[C@@H]3CC1(C)C` [CLETHROIDOSIDE F], for which the IC50 in the experiment on HT-29 was 2040 nM; with HepG2, 1260 nM; in the experiment on BGC-823 it was 1950 nM; with A549, 2280 nM; with A-375, 2190 nM.
